{
  "source": "ChEMBL document CHEMBL5303300",
  "about": "“EUbOPEN Chemogenomics Library - Multiplex” (2023)",
  "key": {"[1]": {"system": "HEK-293T", "experiment": "Multiplex assay against HEK293T", "format": "toxicity, cell-based", "settings": "human, number of replicates 2", "how_it_was_run": "(§1)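 Imaging took place on a CQ1 microscope at 37°C and 5% CO2 once compound had been added to live cells stained at seeding with Hoechst33342, BioTracker Green Microtubule Cytoskeleton Dye, MitoTracker Red and Annexin V Alexa Fluor 680. CellPathfinder machine-learning gating classed cells as Hoechst high-intensity objects or normal cells, classed normal cells as having healthy, pyknosed or fragmented nuclei, and classed pyknosed cells as mitotic or apoptotic. Tubulin, mitochondrial-mass and membrane-permeability phenotypes are per cents of the healthy-nucleus cells.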"}, "[2]": {"system": "U2OS", "experiment": "Multiplex assay against U2OS", "format": "toxicity, cell-based", "settings": "human, number of replicates 2", "how_it_was_run": "as §1"}, "[3]": {"settings": "12 h, 1 µM, compound concentration 1 uM"}, "[4]": {"settings": "12 h, 10 µM, compound concentration 10 uM"}, "[5]": {"settings": "24 h, 1 µM, compound concentration 1 uM"}, "[6]": {"settings": "24 h, 10 µM, compound concentration 10 uM"}, "[7]": {"settings": "48 h, 1 µM, compound concentration 1 uM"}, "[8]": {"settings": "48 h, 10 µM, compound concentration 10 uM"}},
  "note": "Several values for one entry are separate records, joined by “and”; a condition that tells them apart may be missing. Equal entries are not always repeated.",
  "data": [
    {"smiles": "CN(C)C/C=C/C(=O)Nc1ccc(C(=O)N2CCCC(Nc3ncc(Cl)c(-c4c[nH]c5ccccc45)n3)C2)cc1", "note": "(configuration not stated)", "values": [
      {"measurement": "Population Apoptotic (%)", "setting": "[1]; [3]", "result": "55% and 71%"},
      {"measurement": "Population Fragmented Nuclei (%)", "setting": "[1]; [3]", "result": "6% and 2%"},
      {"measurement": "Population Healthy Nuclei (%)", "setting": "[1]; [3]", "result": "72% and 69%"},
      {"measurement": "Population Hoechst High Intensity Objects (%)", "setting": "[1]; [3]", "result": "14% and 16%"},
      {"measurement": "Population Membrane Permeable-Phenotype (%)", "setting": "[1]; [3]", "result": "3% and 1%"},
      {"measurement": "Population Mitochondria Different-Phenotype (%)", "setting": "[1]; [3]", "result": "63% and 58%"},
      {"measurement": "Population Mitotic Cells (%)", "setting": "[1]; [3]", "result": "44% and 28%"},
      {"measurement": "Population Normal (%)", "setting": "[1]; [3]", "result": "85% and 83%"},
      {"measurement": "Population Pyknosed Nuclei (%)", "setting": "[1]; [3]", "result": "20% and 28%"},
      {"measurement": "Population Tubulin-Different-Phenotype (%)", "setting": "[1]; [3]", "result": "83% and 79%"},
      {"measurement": "Total Cell Count", "setting": "[1]; [3]", "result": "354 and 300"},
      {"measurement": "Population Apoptotic (%)", "setting": "[1]; [4]", "result": "69% and 84%"},
      {"measurement": "Population Fragmented Nuclei (%)", "setting": "[1]; [4]", "result": "5% and 11%"},
      {"measurement": "Population Healthy Nuclei (%)", "setting": "[1]; [4]", "result": "67% and 68%"},
      {"measurement": "Population Hoechst High Intensity Objects (%)", "setting": "[1]; [4]", "result": "29% and 21%"},
      {"measurement": "Population Membrane Permeable-Phenotype (%)", "setting": "[1]; [4]", "result": "5% and 2%"},
      {"measurement": "Population Mitochondria Different-Phenotype (%)", "setting": "[1]; [4]", "result": "63% and 70%"},
      {"measurement": "Population Mitotic Cells (%)", "setting": "[1]; [4]", "result": "30% and 15%"},
      {"measurement": "Population Normal (%)", "setting": "[1]; [4]", "result": "70% and 78%"},
      {"measurement": "Population Pyknosed Nuclei (%)", "setting": "[1]; [4]", "result": "26% and 20%"},
      {"measurement": "Population Tubulin-Different-Phenotype (%)", "setting": "[1]; [4]", "result": "88% and 85%"},
      {"measurement": "Total Cell Count", "setting": "[1]; [4]", "result": "280 and 375"},
      {"measurement": "Population Apoptotic (%)", "setting": "[1]; [5]", "result": "73% and 75%"},
      {"measurement": "Population Fragmented Nuclei (%)", "setting": "[1]; [5]", "result": "6% and 5%"},
      {"measurement": "Population Healthy Nuclei (%)", "setting": "[1]; [5]", "result": "75% and 74%"},
      {"measurement": "Population Hoechst High Intensity Objects (%)", "setting": "[1]; [5]", "result": "17% and 19%"},
      {"measurement": "Population Membrane Permeable-Phenotype (%)", "setting": "[1]; [5]", "result": "2% and 0%"},
      {"measurement": "Population Mitochondria Different-Phenotype (%)", "setting": "[1]; [5]", "result": "68% and 60%"},
      {"measurement": "Population Mitotic Cells (%)", "setting": "[1]; [5]", "result": "26% and 25%"},
      {"measurement": "Population Normal (%)", "setting": "[1]; [5]", "result": "82% and 80%"},
      {"measurement": "Population Pyknosed Nuclei (%)", "setting": "[1]; [5]", "result": "17% and 20%"},
      {"measurement": "Population Tubulin-Different-Phenotype (%)", "setting": "[1]; [5]", "result": "80% and 68%"},
      {"measurement": "Total Cell Count", "setting": "[1]; [5]", "result": "318 and 268"},
      {"measurement": "Population Apoptotic (%)", "setting": "[1]; [6]", "result": "89% and 91%"},
      {"measurement": "Population Fragmented Nuclei (%)", "setting": "[1]; [6]", "result": "7% and 10%"},
      {"measurement": "Population Healthy Nuclei (%)", "setting": "[1]; [6]", "result": "75% and 71%"},
      {"measurement": "Population Hoechst High Intensity Objects (%)", "setting": "[1]; [6]", "result": "28% and 25%"},
      {"measurement": "Population Membrane Permeable-Phenotype (%)", "setting": "[1]; [6]", "result": "5% and 2%"},
      {"measurement": "Population Mitochondria Different-Phenotype (%)", "setting": "[1]; [6]", "result": "78% and 79%"},
      {"measurement": "Population Mitotic Cells (%)", "setting": "[1]; [6]", "result": "10% and 8%"},
      {"measurement": "Population Normal (%)", "setting": "[1]; [6]", "result": "71% and 74%"},
      {"measurement": "Population Pyknosed Nuclei (%)", "setting": "[1]; [6]", "result": 17, "unit": "%"},
      {"measurement": "Population Tubulin-Different-Phenotype (%)", "setting": "[1]; [6]", "result": "88% and 86%"},
      {"measurement": "Total Cell Count", "setting": "[1]; [6]", "result": "313 and 357"},
      {"measurement": "Population Apoptotic (%)", "setting": "[1]; [7]", "result": "85% and 78%"},
      {"measurement": "Population Fragmented Nuclei (%)", "setting": "[1]; [7]", "result": "9% and 4%"},
      {"measurement": "Population Healthy Nuclei (%)", "setting": "[1]; [7]", "result": "75% and 77%"},
      {"measurement": "Population Hoechst High Intensity Objects (%)", "setting": "[1]; [7]", "result": "22% and 15%"},
      {"measurement": "Population Membrane Permeable-Phenotype (%)", "setting": "[1]; [7]", "result": "0% and 1%"},
      {"measurement": "Population Mitochondria Different-Phenotype (%)", "setting": "[1]; [7]", "result": "76% and 69%"},
      {"measurement": "Population Mitotic Cells (%)", "setting": "[1]; [7]", "result": "14% and 21%"},
      {"measurement": "Population Normal (%)", "setting": "[1]; [7]", "result": "77% and 84%"},
      {"measurement": "Population Pyknosed Nuclei (%)", "setting": "[1]; [7]", "result": "15% and 17%"},
      {"measurement": "Population Tubulin-Different-Phenotype (%)", "setting": "[1]; [7]", "result": "81% and 77%"},
      {"measurement": "Total Cell Count", "setting": "[1]; [7]", "result": "284 and 272"},
      {"measurement": "Population Apoptotic (%)", "setting": "[1]; [8]", "result": "75% and 83%"},
      {"measurement": "Population Fragmented Nuclei (%)", "setting": "[1]; [8]", "result": "8% and 17%"},
      {"measurement": "Population Healthy Nuclei (%)", "setting": "[1]; [8]", "result": 54, "unit": "%"},
      {"measurement": "Population Hoechst High Intensity Objects (%)", "setting": "[1]; [8]", "result": "24% and 26%"},
      {"measurement": "Population Membrane Permeable-Phenotype (%)", "setting": "[1]; [8]", "result": "1% and 5%"},
      {"measurement": "Population Mitochondria Different-Phenotype (%)", "setting": "[1]; [8]", "result": "75% and 70%"},
      {"measurement": "Population Mitotic Cells (%)", "setting": "[1]; [8]", "result": "25% and 16%"},
      {"measurement": "Population Normal (%)", "setting": "[1]; [8]", "result": "75% and 73%"},
      {"measurement": "Population Pyknosed Nuclei (%)", "setting": "[1]; [8]", "result": "36% and 28%"},
      {"measurement": "Population Tubulin-Different-Phenotype (%)", "setting": "[1]; [8]", "result": "83% and 82%"},
      {"measurement": "Total Cell Count", "setting": "[1]; [8]", "result": "362 and 446"},
      {"measurement": "Population Apoptotic (%)", "setting": "[2]; [3]", "result": "28% and 47%"},
      {"measurement": "Population Healthy Nuclei (%)", "setting": "[2]; [3]", "result": "61% and 77%"},
      {"measurement": "Population Hoechst High Intensity Objects (%)", "setting": "[2]; [3]", "result": 0, "unit": "%"},
      {"measurement": "Population Membrane Permeable-Phenotype (%)", "setting": "[2]; [3]", "result": "7% and 3%"},
      {"measurement": "Population Mitochondria Different-Phenotype (%)", "setting": "[2]; [3]", "result": 3, "unit": "%"},
      {"measurement": "Population Mitotic Cells (%)", "setting": "[2]; [3]", "result": "71% and 52%"},
      {"measurement": "Population Normal (%)", "setting": "[2]; [3]", "result": 100, "unit": "%"},
      {"measurement": "Population Pyknosed Nuclei (%)", "setting": "[2]; [3]", "result": "16% and 15%"},
      {"measurement": "Population Tubulin-Different-Phenotype (%)", "setting": "[2]; [3]", "result": "88% and 93%"},
      {"measurement": "Population Apoptotic (%)", "setting": "[2]; [4]", "result": "66% and 86%"},
      {"measurement": "Population Fragmented Nuclei (%)", "setting": "[2]; [4]", "result": "20% and 10%"},
      {"measurement": "Population Healthy Nuclei (%)", "setting": "[2]; [4]", "result": "44% and 40%"},
      {"measurement": "Population Hoechst High Intensity Objects (%)", "setting": "[2]; [4]", "result": 0, "unit": "%"},
      {"measurement": "Population Membrane Permeable-Phenotype (%)", "setting": "[2]; [4]", "result": "0% and 22%"},
      {"measurement": "Population Mitotic Cells (%)", "setting": "[2]; [4]", "result": "33% and 13%"},
      {"measurement": "Population Normal (%)", "setting": "[2]; [4]", "result": "100% and 99%"},
      {"measurement": "Population Pyknosed Nuclei (%)", "setting": "[2]; [4]", "result": "36% and 48%"},
      {"measurement": "Population Tubulin-Different-Phenotype (%)", "setting": "[2]; [4]", "result": "81% and 57%"},
      {"measurement": "Population Apoptotic (%)", "setting": "[2]; [5]", "result": "70% and 76%"},
      {"measurement": "Population Fragmented Nuclei (%)", "setting": "[2]; [5]", "result": "19% and 8%"},
      {"measurement": "Population Healthy Nuclei (%)", "setting": "[2]; [5]", "result": "52% and 67%"},
      {"measurement": "Population Hoechst High Intensity Objects (%)", "setting": "[2]; [5]", "result": 0, "unit": "%"},
      {"measurement": "Population Membrane Permeable-Phenotype (%)", "setting": "[2]; [5]", "result": "10% and 3%"},
      {"measurement": "Population Mitochondria Different-Phenotype (%)", "setting": "[2]; [5]", "result": "0% and 1%"},
      {"measurement": "Population Mitotic Cells (%)", "setting": "[2]; [5]", "result": "30% and 23%"},
      {"measurement": "Population Normal (%)", "setting": "[2]; [5]", "result": 100, "unit": "%"}
    ]}
  ]
}
